STAT3 inh-1 – IL-6 driven STAT3 reporter inhibitors, primary screen, U3A cells, luciferase, luminescence, MLSCN library; actives 0.89% (n = 190,000); inhibition, % at 5.5 µM; IL-6 STAT3-luciferase reporter; host cell line lacks STAT1;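 active = inhibition above the mean inhibition across all screened compounds plus 3 SD, cut at about 44% in these data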
STAT3 act – IL-6 driven STAT3 reporter potentiators, primary screen, U3A cells, luciferase, luminescence, MLSCN library | AID 871, 2007 | IL-6 STAT3-luciferase reporter; 100% = signal with IL-6 EC80 alone | activation (% of control), % at 5.6 µM | actives 0.91% (n = 190,000);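 active = activation above the screen-wide mean of compound activation plus 3 SD, cut at about 130% in these data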
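system = STAT3-luciferase reporter U3A cells | reagent = IL-6 stimulus at 33 ng/mL final | timing = 1 h compound pre-exposure, 6 h IL-6 stimulation, 37 °C | measured by = luminescence | evaluation = % activation versus median of IL-6-stimulated wells | control set = IL-6-only wells as 100% reference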
STAT1 act – STAT1 signaling activators, primary screen, cell-based, HTS, luciferase reporter. NIH 3T3 STAT1-luciferase reporter, IFN-gamma, luminescence; 100% = IFN-gamma alone, no compound. activation (% of control), % at 5.5 µM. actives 2.6% (n = 200,000). AID 932, 2007;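 active = activation above the screen-wide mean activation plus 3 SD, cut at about 130% in these data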
NF-kB expr up – activators of NF-kB expression in neurons, primary screen, cell-based, HTS | human neuronal cells, NF-kB reporter expression; stronger effect = higher value | fold change at 12.5 µM | actives 1.6% (n = 190,000); in the data active = fold change above about 3.3
STAT1 blocker – STAT1 signaling inhibitors, primary screen, cell-based, HTS, luciferase reporter. NIH 3T3 STAT1-luciferase reporter, IFN-gamma, luminescence. inhibition, % at 5.5 µM. actives 0.35% (n = 200,000). AID 920, 2007;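 active = inhibition above a set limit, the mean inhibition across all tested compounds plus 3 SD, cut at about 34% in these data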
APP 5'UTR act – activators of APP 5'UTR luciferase reporter, primary screen, SH-SY5Y cells; SH-SY5Y APP 5'UTR luciferase reporter, luminescence; zero percent = DMSO vehicle wells; activation, % at 2 µM; actives 1% (n = 190,000); AID 1276, 2008;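 active = activation above a set limit, based on mean plus 3 SD of controls, cut at about 140% in these data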
STAT3 inh-2 – STAT3 reporter inhibitors, retest of hits, confirmation, U3A cells, luciferase, luminescence; shares compounds with STAT3 inh-1; IL-6 STAT3 luciferase reporter; cell line lacks STAT1; inhibition, % at 5.7 µM; actives 45% (n = 1,200);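 active = inhibition above the hit cutoff computed for the primary STAT3 screen, cut at about 44% in these data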
NFkB inh 2 – NF-kB reporter inhibitors in human cells, confirmation, counter-screen for STAT3 inhibitor project, cell-based, HEK293T, luciferase, TNF-alpha stimulus. shares compounds with STAT3 inh-1. TNF-alpha induced. inhibition, % at 5.7 µM. actives 36% (n = 1,200);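 active = inhibition above the mean of solvent-only control wells plus 3 SD, cutoff set per campaign, cut at about 13% in these data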
STAT1 inh STAT3c – STAT1 reporter inhibitors, IFN-gamma induced, confirmation, counter-screen for STAT3 inhibitor project, cell-based, NIH 3T3, luciferase luminescence; shares compounds with STAT3 inh-1; NIH 3T3 STAT1-luciferase reporter; inhibition, % at 5.7 µM; actives 27% (n = 1,200); AID 1317, 2008;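 active = inhibition above the mean plus 3 SD of solvent-only control wells, limit set per screening run, cut at about 16% in these data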
Hits are given with their value; . = inactive; / = no result shown. The list is not random: actives were taken first. Their share in the collection is about 5.1%.

SMILES | STAT3 inh-1 | STAT3 act | STAT1 act | NF-kB expr up | STAT1 blocker | APP 5'UTR act | STAT3 inh-2 | NFkB inh 2 | STAT1 inh STAT3c
Cc1ccc(NC(=O)c2ccc3c(c2)OCCO3)cc1 | 77 | . | . | 4.1 | . | 145 | . | . | .
CCn1cc([N+](=O)[O-])c(C(=O)Nc2nc(-c3ccc(C)c(C)c3)c(C)s2)n1 | 45 | . | . | . | . | . | . | . | .
CC1CCCN(c2ccc(C(=O)NCc3cccs3)cn2)C1 (stereo not given) | . | . | . | . | . | . | / | / | /
Cc1ccc(S(=O)(=O)/N=C(\N)Nc2nc(C)c3cc(C)c(C)cc3n2)cc1 | 44 | . | . | . | . | . | . | . | .
Cc1ccc(NC(=O)c2ccc3c(c2)nnn3C)cc1 | . | . | . | . | . | . | / | / | /
CC1=CC(=C2C(=O)c3ccccc3C2=O)C=C(C)O1 | . | . | . | . | . | . | / | / | /
Cc1cc(C)n(Cc2ccc(NC(=O)c3ccc(COc4ccccc4Br)cc3)cc2)n1 | 52 | . | . | . | . | . | 52 | . | .
CCSc1ccc(-c2ccc(C)cc2)nn1 | 47 | . | . | 6.6 | . | 187 | . | . | .
O=C(Nc1ccccc1)Nc1ccc(C(=O)N2CCCC2)cc1 | 45 | . | . | . | . | 186 | . | . | .
Cc1ccnc(Nc2nc3ccccc3o2)n1 | 43 | . | . | . | . | 140 | . | . | .
CCCC(=O)N1CCN(c2ccc(NC(=O)c3ccc(Br)o3)cc2)CC1 | . | . | . | . | . | . | / | / | /
COc1ccc2nc(SCc3ccccc3C)nc(C)c2c1 | . | . | . | . | . | . | / | / | /
Cc1cccc(N2CCN(C(=O)CSCc3c(C)noc3C)CC2)c1C | 70 | . | . | . | . | . | 59 | . | .
Cc1cccc(C2NC(=O)c3c(sc(C)c3C)N2)c1O (stereo not given) | . | . | . | . | . | . | / | / | /
COc1cccc(-c2nc(N3CCN(c4ccccc4)CC3)c3ccccc3n2)c1O | . | . | . | . | . | . | / | / | /
CCc1nnc(NC(=O)c2ccc(OC)cc2)s1 | 57 | . | . | 4 | . | . | . | . | .
FC(F)(F)c1nc2ccccc2nc1N/N=C/c1c(Cl)cccc1Cl | . | . | . | . | . | . | / | / | /
O=C(Nc1cccc(S(=O)(=O)N2CCCCC2)c1)c1ccc(S(=O)(=O)C(F)F)cc1 | . | . | . | . | . | . | / | / | /
CCCC(=O)Nc1sc2c(c1C(=O)Nc1ccccn1)CCCC2 | . | . | . | . | . | . | / | / | /
CC1=Nc2nc(N3CCCCC3)c(C#N)c3c4c(nc(c23)N1)N(c1ccc(C(C)C)cc1)C(=O)C4 | . | . | . | . | . | . | / | / | /
O=C(Nc1nc2c(s1)CCCC2)C1COc2ccccc2O1 (stereo not given) | 73 | . | . | . | . | 147 | . | . | .
FC(F)c1nnc2c(Cl)cc(C(F)(F)F)cn12 | . | . | . | . | . | . | / | / | /
NS(=O)(=O)c1ccc(CCNc2ncnc3sccc23)cc1 | 54 | . | . | . | . | . | 48 | . | 23
CCOC(=O)COc1ccc(S(=O)(=O)NCc2ccncc2)cc1 | 70 | . | . | . | . | / | 55 | . | 23
COc1cccc(NC(=O)Nc2nccc(C)n2)c1 | 71 | . | . | 4.1 | . | . | . | . | .
SMILES | STAT3 inh-1 | STAT3 act | STAT1 act | NF-kB expr up | STAT1 blocker | APP 5'UTR act | STAT3 inh-2 | NFkB inh 2 | STAT1 inh STAT3c
CC1=NN(c2nc(-c3ccc(C)cc3)cs2)C(=O)C1N=Nc1ccccc1O (stereo not given) | . | . | . | . | . | . | / | / | /
O=C(COc1ccccc1Cl)c1ccc[nH]1 | . | . | . | . | . | . | / | / | /
CCOc1cc(/C=N/O)ccc1OS(=O)(=O)c1ccc(C)cc1 | . | . | . | . | . | . | / | / | /
COc1ccc(NC(=O)C2=Cc3ccccc3OC2)cc1 | 58 | . | . | 9.5 | . | 157 | . | . | .
Cc1ccccc1CSc1ccc(-c2ccc3c(c2)OCO3)nn1 | . | . | . | . | . | . | / | / | /
O=C(/C=C/c1ccccc1Cl)Nc1cccc(O)c1 | 64 | . | . | 12 | . | 191 | . | 14 | 17
CCOC(=O)c1ccc2nc(NC(=O)c3ccco3)sc2c1 | 54 | . | . | 4.6 | . | 277 | . | . | .
COc1ccc(-c2noc(CCCC(=O)O)n2)cc1 | 57 | . | . | . | . | . | 45 | 30 | .
COC(=O)c1ccc(NC(=O)c2ccc(N(C)S(C)(=O)=O)cc2)cc1 | 52 | . | . | . | . | . | . | . | .
O=C(COc1ccc(Cl)cc1)Nc1ccc(N2CCN(C(=O)c3ccco3)CC2)cc1 | 61 | . | . | . | . | . | . | . | .
Cc1ccc(OCC(=O)c2cc(C)n(-c3ccccc3)c2C)c([N+](=O)[O-])n1 | 61 | . | . | . | . | . | 45 | 15 | .
CCCc1ncc(C(O)(c2ccccc2)c2ccccc2)n1C | . | . | . | . | . | . | / | / | /
CCN=c1scc(-c2ccc3c(c2)NC(=O)CO3)n1N=C1CCCC1 | 73 | . | . | . | . | . | 64 | 14 | .
CCOC(=O)c1cnn(-c2nc3c(C)cccc3s2)c1C(F)(F)F | . | . | . | . | . | . | / | / | /
COc1ccc(C(=O)CN2CCN(S(=O)(=O)c3cccc([N+](=O)[O-])c3)CC2)cc1 | . | . | . | . | . | . | / | / | /
O=C(Nc1nc2ccccc2[nH]1)c1ccc(F)cc1 | 72 | . | . | . | . | . | . | . | .
CN(Cc1ccccc1)c1ccc(S(=O)(=O)N2CCC(C(=O)O)CC2)cc1[N+](=O)[O-] | . | . | . | . | . | . | / | / | /

Screens deposited in PubChem by several laboratories.
